# Screens (PubChem)
# NLRP3 yeast inh: blocks the NALP3 inflammasome reconstituted in yeast; Yeast reconstituted NLRP3/ASC/caspase-1, beta-gal luminescence, 24 h; inhibition, % at 10 µM; 330,000 compounds, 0.39% hits; AID 2825;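 active means inhibition of 50% or more; inactive means inhibition below 50%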;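 further: plate controls were induced DMSO wells for no effect and uninduced yeast grown without galactose for full effect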
# Lmaj promast: Leishmania major promastigote growth inhibition; 200,000 compounds, 9% hits; inhibition, % at 10 µM; AID 1063; Leishmania major promastigotes, resazurin fluorescence viability; in the data active means inhibition above about 50%;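 further: promastigotes grown with compound for 44 hours at 28 °C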
# NALP1 inh: inhibitors of NALP1 inflammasome in yeast; 280,000 compounds, 0.61% hits; AID 2071; inhibition, % at 10 µM; S. cerevisiae NALP1/ASC/caspase-1 growth, X-gal OD620, 72 h; in the data active means inhibition mostly above about 24%, no sharp cut-off; inactive means mostly below about 32%
# T cruzi inh: blocks replication of Trypanosoma cruzi. T. cruzi beta-gal in NIH3T3, luminescence, 90 h. AID 1885. 300,000 compounds, 1.4% hits. inhibition, % (concentration not given with the values);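 active means mean inhibition across valid replicates above about 55%, limit read from the data; inconclusive means mean below that limit but half or more replicates reach it; inactive means mean below it, under half of replicates reach it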;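 further: signal also drops with host cell toxicity which is not excluded here; 0% = plate median of DMSO wells and 100% = zero luminescence signal; higher percent means less beta-gal luminescence so fewer parasites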
#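 System – NIH/3T3 host cells with β-galactosidase reporter T. cruzi · Doses – single 50 nL compound addition per well in DMSO · Reagent – 5000 T. cruzi trypomastigotes/well · Medium – Low-serum DMEM with 2% FBS · Timing – ≥90 h infection period, 3 h prior cell attachment · Evaluation – parasite load inhibition, % · Technique – GalScreen luminescence, 60 min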
# PolyA inh: blocks polyadenylation in yeast reporter cells | S. cerevisiae SKY197-pL101 polyadenylation reporter, beta-gal luminescence; efflux-impaired pdr1/pdr3 knockout yeast; score 100 = 6 SD above DMSO | activity score, % at 12 µM | 300,000 compounds, 0.02% hits | AID 1875;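 active means lowest replicate activity score at least 50, where 100 means six control SD above control mean; inconclusive means lowest score under 50 but half or more replicates reach 50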;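 further: yeast exposed to compound for 9 h at 30 °C; higher score means more reporter readthrough which indicates perturbed polyadenylation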
# Calb FLC: C. albicans growth modulation with fluconazole. C. albicans CaCi-2 + fluconazole, Alamar Blue growth, 48 h. growth inhibition, % (test concentration not listed). 300,000 compounds, 0.57% hits. AID 1979;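 active means growth inhibition above about 58% in most replicates, limit read from the data, passing the limit was not always enough; inconclusive means exactly half the replicates above a set limit; inactive means most replicates below a set limit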;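 further: all wells also contain fluconazole at 8 µg/ml as a sub-toxic cotreatment; 0% = median of DMSO wells and 100% = median of geldanamycin control wells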
# An asterisk follows results filed as active; ? = inconclusive; nt = no result given. The entries come from a sample that favours hits as a whole.
SMILES,NLRP3 yeast inh,Lmaj promast,NALP1 inh,T cruzi inh,PolyA inh,Calb FLC
O=c1[nH]sc2cc(F)ccc12,nt,77.5*,6.5,86.9*,-48.8,6.3
CCCCCc1nc2ccccc2c(=O)n1-c1ccccc1[N+](=O)[O-],-11.4,50.9*,27.1,9.3,-21.1,13.6
COC(=O)C1=CO[C@@H](C)[C@@H]2CN3CC[C@]4(C(=O)Nc5ccccc54)[C@@H]3C[C@H]12,7.8,1.5,18.4,-5.9,-6.4,-3.8
CCC(C)n1c(O)c(C=NCCc2ccccc2)c(=O)[nH]c1=S (stereo unspecified),2.9,nt,-6.4,1.3,11.2,7.4
Nc1c(C(=O)NCCN2CCOCC2)c2nc3ccccc3nc2n1Cc1ccco1,16.5,18.4,23.4,nt,-0.6,3.7
O=C1C2CCN(CC2)[C@@H]1Cc1ccc2ccccc2c1O,21.1,99.2*,-4.8,-1.6,-6.4,-10.2
CCCCCSc1cc(OC)c(CCN(C)C)cc1OC,33.2,100.5*,21.7,48.5,5.6,2.9
O=C(c1ccc(Cl)cc1)C1CCCN(Cc2ccc3ncccc3c2)C1 (stereo unspecified),34.7,87.7*,15.7,35.5,-60.7,-27.2
O=C1CCN(C(=O)C(Cl)Cl)N1,0.6,-7.0,-3.0,-8.4,10.7,-8.3
Cn1c(O)c(/C=N/N2CCOCC2)c(=O)n(-c2ccccc2)c1=S,8.0,nt,36.9*,nt,14.1,9.0
CCC(C)n1c(O)c(/C=N/NC(=O)c2ccncc2)c(=O)[nH]c1=S (stereo unspecified),2.8,99.6*,20.8,8.6,-52.9,-18.5
O=C(c1ccc(Cl)cc1)C1CCCN(Cc2ccc3c(c2)OCCO3)C1 (stereo unspecified),28.8,91.6*,-4.5,34.5,-35.8,-28.8
Cc1nc2ccccc2c(=O)n1-c1cc([N+](=O)[O-])cc([N+](=O)[O-])c1,10.9,nt,1.8,55.3*,6.4,6.9
Cc1cc(C)cc(N2C(=O)NC(=O)/C(=C\C=C\c3ccco3)C2=O)c1,nt,99.2*,9.7,-3.1,9.5,1.1
Cc1ccc(N2C(=O)NC(=O)/C(=C/C=C/c3ccco3)C2=O)cc1,3.8,83.0*,27.5,-3.8,-0.4,7.4
CCc1ccc(N2C(=O)NC(=O)/C(=C\C=C\c3ccco3)C2=O)cc1,-0.6,nt,nt,-5.2,-0.7,13.4
CCOC(=O)C1(CCCc2ccccc2)CCN(C2CCCC2)CC1,14.6,70.9*,16.0,-20.1,-3.6,-14.7
Cc1cc(C(=O)N=Nc2c(O)n(C)c3ccccc23)c(C)o1,18.4,69.0*,16.7,30.0,-6.7,-7.3
O=c1c2ccccc2nc(/C=C/c2ccc([N+](=O)[O-])o2)n1-c1ccc(O)cc1,18.2,98.5*,3.7,33.9,13.1,98.3*
C#CCN(C)[C@H](C)Cc1ccccc1,11.4,nt,11.9,-8.3,-22.1,3.2
CCCCC(CC)CNCC(O)c1ccccc1 (stereo unspecified),0.8,26.8,2.2,77.7*,5.9,-1.8
O=c1[nH]c(=S)n(C2CC2)c(O)c1C=NCCN1CCOCC1,38.9,nt,-6.5,-38.0,9.0,-3.7
C=C1C/C(=C/C)C(=O)O[C@@H]2CCN3CC=C(COC(=O)[C@]1(C)O)[C@H]23,-2.7,nt,nt,-4.2,11.2,0.4
CC1=NN(c2ccccc2)C(=O)C1/C=C1\C(=O)NC(=O)N(c2ccc(C)c(C)c2)C1=O (stereo unspecified),17.1,-9.3,33.5,-1.2,2.2,-6.8
CC(NCc1ccc(Cl)cc1)C(O)c1ccccc1 (stereo unspecified),3.0,87.0*,-4.6,-1.9,9.3,3.9
SMILES,NLRP3 yeast inh,Lmaj promast,NALP1 inh,T cruzi inh,PolyA inh,Calb FLC
COc1ccc(C(=O)C2CCCN(Cc3ccsc3)C2)cc1OC (stereo unspecified),-16.3,95.8*,-6.3,52.0,4.0,-34.5
CCOC(=O)C1(CCOc2ccccc2)CCN(Cc2ccc(C)s2)CC1,31.3,81.1*,22.0,50.3,-10.6,-17.8
CSc1ccccc1C(=O)C1CCCN(Cc2ccccn2)C1 (stereo unspecified),-0.8,1.2,-2.2,5.4,-1.1,-2.9
O=C1CNC(c2ccccc2Cl)c2cc(Br)ccc2N1 (stereo unspecified),-5.2,nt,4.9,-0.2,-27.1,-1.4
CN(CC1COc2ccccc2O1)c1nc(-c2cccnc2)nc2ccccc12 (stereo unspecified),25.8,68.8*,nt,?,-25.1,6.9
O=c1[nH]c(=O)n(CCC2=CCCCC2)c(O)c1C=NC1CCN(Cc2ccccc2)CC1,2.0,83.0*,14.7,nt,nt,nt
CC(Cc1ccccc1)NC(=O)CCCCC(=O)NC(C)Cc1ccccc1 (stereo unspecified),21.6,nt,9.9,-3.6,-22.6,-3.8
